Data published in ChEMBL document CHEMBL5705892, “MK-2206, an allosteric Akt inhibitor, enhances antitumor efficacy by standard chemotherapeutic agents or molecular targeted drugs in vitro and in vivo” (Mol Cancer Ther, 2010).
Active and inactive are the calls of the source. No cut-off for these calls is given here.

Key:
[1] = target: RAC-alpha serine/threonine-protein kinase (Homo sapiens) (UniProt P31749); assay: Inhibition of AKT in human HCC827 cells assessed as reduction in PRAS40 phosphorylation at T246 residue at 5 umol/L measured after 5 hrs by Western blot analysis; assay type: cell-based; settings: dose 5.0 µmol/L
MDA-MB-468 [2] = assay: Synergistic antiproliferative activity against human MDA-MB-468 cells assessed as combination index at ED50 measured after 72 hrs in presence of docetaxel by celltiter-glo assay; assay type: functional
Method in brief: (§1)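 Cells grown in RPMI 1640 with 10% heat-inactivated FBS at 37°C, 5% CO₂. Seeded at 2 to 3 × 10³ per well; drugs added 24 h later. […] Viability read as cellular ATP by CellTiter-Glo. CI calculated by Chou–Talalay from median-effect plots at ED50, ED75 and ED90.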

MDA-MB-453 = assay: Synergistic antiproliferative activity against human MDA-MB-453 cells assessed as combination index at ED50 measured after 72 hrs in presence of docetaxel by celltiter-glo assay; assay type: functional; method in brief: as §1
NCI-H1703 = assay: Synergistic antiproliferative activity against human NCI-H1703 cells assessed as combination index at ED25 to ED90 measured after 72 hrs in presence of gemcitabine by celltiter-glo assay; assay type: functional
NCI-H292 [3] = assay: Synergistic antiproliferative activity against human NCI-H292 cells assessed as combination index at ED50 measured after 72 hrs in presence of erlotinib by celltiter-glo assay; assay type: functional
NCI-N87 [4] = assay: Synergistic antiproliferative activity against human NCI-N87 cells assessed as combination index at ED50 treated 24 hrs prior to lapatinib and measured after 72 hrs by celltiter-glo assay; assay type: functional; settings: time 96 hrs
SK-BR-3 [5] = assay: Synergistic antiproliferative activity against human SK-BR-3 cells assessed as combination index at ED90 measured after 96 hrs in presence of lapatinib by celltiter-glo assay; assay type: functional
A2780 = assay: Induction of apoptosis in carboplatin pretreated human A2780 cells assessed as increase in caspase-3/7 activity measured after 24 hrs by caspase-glo 3/7 assay; assay type: functional, cell-based; settings: dose 0.0625-1 µM
BT-474 = assay: Synergistic antiproliferative activity against human BT-474 cells assessed as combination index at ED50 preincubated for 24 hrs followed by compound washout and subsequent docetaxel addition and measured after 72 hrs by celltiter-glo assay; assay type: functional
Method in brief: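 Sequential schedule. Cells were seeded at 2 to 3 × 10³ per well in RPMI 1640 with 10% FBS and dosed 24 h after plating. They were exposed to the Akt inhibitor for 24 h, washed free of it, then given docetaxel for a further 72 h. Fixed concentration ratios spanned each agent's IC₅₀. ATP was read by CellTiter-Glo, and Chou–Talalay CI was calculated at ED50, ED75 and ED90.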

NCI-N87 [6] = assay: Synergistic antiproliferative activity against lapatinib pretreated human NCI-N87 cells assessed as combination index at ED90 measured after 72 hrs by celltiter-glo assay; assay type: functional
[7] = Toxicity in human SK-OV-3 cells xenografted CB17/icr SCID mouse at 60 to 120 mg/kg, po administered 3 times per week for 2 weeks starting 2 hrs post lapatinib treatment and measured during compound dosing; assay type: organism-based; settings: in vivo, 336 h, dose 60-120 mg/kg
Method in brief: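 SK-OV-3 cells in 50% Matrigel/PBS injected s.c. into flank of female C.B-17/ICR-scid mice; dosing began after 3 wk, randomized at mean tumour 0.13 cm³ (n = 5). Lapatinib 100 mg/kg p.o. in distilled water 5 d/wk for 2 wk; MK-2206 in 30% Captisol p.o. days 0, 2, 4, 7, 9, 11. Body weight and physical signs monitored.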

NCI-H358 [8] = assay: Synergistic antiproliferative activity against human NCI-H358 cells assessed as combination index at ED50 measured after 72 hrs in presence of erlotinib by celltiter-glo assay; assay type: functional
HCC70 = assay: Synergistic antiproliferative activity against lapatinib pretreated human HCC70 cells assessed as combination index at ED50 measured after 72 hrs by celltiter-glo assay; assay type: functional
A-431 [9] = assay: Antiproliferative activity against human A-431 cells assessed as reduction in cell proliferation measured after 72 hrs by celltiter-glo assay; assay type: functional, cell-based; settings: A-431, 72 h
Method in brief: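 Cells in RPMI 1640 with 10% heat-inactivated FBS at 37°C and 5% CO₂ were seeded at 2 to 3 × 10³ per well. […] Growth was read as cellular ATP by CellTiter-Glo.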

MDA-MB-468 [10] = assay: Synergistic antiproliferative activity against human MDA-MB-468 cells assessed as combination index at ED90 treated 24 hrs prior to lapatinib and measured after 72 hrs by celltiter-glo assay; assay type: functional; settings: time 96 hrs
A-431 [11] = assay: Synergistic antiproliferative activity against human A-431 cells assessed as combination index at ED90 measured after 72 hrs in presence of erlotinib by celltiter-glo assay; assay type: functional
Method in brief: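 Cells were seeded at 2–3 × 10³ per well in RPMI 1640 with 10% FBS. At 24 h, MK-2206 and the partner drug were added simultaneously at constant concentration ratios spanning each agent's IC₅₀, for 72 h. Growth was read as cellular ATP by CellTiter-Glo. CI was taken from median-effect plots of each agent alone and in combination (Chou–Talalay), at ED₅₀, ED₇₅ and ED₉₀.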

NCI-H292 [12] = assay: Antitumor activity against human NCI-H292 cells xenografted in CD-1 mouse assessed as tumor growth suppression at 120 mg/kg, po administered 3 times per week for 2 weeks starting 2 hrs post-erlotinib treatment and measured twice a week during compound dosing by caliper method; assay type: functional, organism-based
Method in brief: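 Female CD1-nude mice carried s.c. NCI-H292 cells in Matrigel/PBS and were randomized at 0.2 cm³, n = 5. […] MK-2206 (30% Captisol) was given 2 h later at 120 mg/kg po on days 0, 2, 4, 7, 9, 11, or at 360 mg/kg on days 0 and 7. Control received vehicle. Caliper volume twice weekly.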

[13] = target: RAC-alpha serine/threonine-protein kinase (Homo sapiens) (UniProt P31749); assay: Inhibition of AKT in human HCC827 cells assessed as reduction in S6 phosphorylation at S240/S244 residues at 5 umol/L measured after 5 hrs in presence of erlotinib by Western blot analysis; assay type: cell-based; settings: dose 5.0 µmol/L
SK-OV-3 = assay: Antitumor activity against human SK-OV-3 cells xenografted in CB17/icr SCID mouse assessed as tumor growth inhibition at 60 to 120 mg/kg, po administered 3 times per week for 2 weeks and measured twice a week during compound dosing by caliper method; assay type: functional, organism-based; settings: dose 60-120 mg/kg
Method in brief: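 SK-OV-3 cells were implanted s.c. into female C.B-17/ICR-scid mice, which were randomized at 0.13 cm³, n = 5. Lapatinib (water) was given at 100 mg/kg po on days 0–4 and 7–11. MK-2206 (30% Captisol) was given at 60 or 120 mg/kg po on days 0, 2, 4, 7, 9, 11. Tumor volume by calipers twice weekly.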

HCC1954 = assay: Synergistic antiproliferative activity against human HCC1954 cells assessed as combination index at ED90 measured after 96 hrs in presence of lapatinib by celltiter-glo assay; assay type: functional
NCI-H358 [14] = assay: Synergistic antiproliferative activity against human NCI-H358 cells assessed as combination index at ED90 measured after 72 hrs in presence of erlotinib by celltiter-glo assay; assay type: functional
SK-BR-3 [15] = assay: Synergistic antiproliferative activity against human SK-BR-3 cells assessed as combination index at ED50 measured after 72 hrs in presence of docetaxel by celltiter-glo assay; assay type: functional

Chain of RAC-alpha serine/threonine-protein kinase (Homo sapiens) (P31749 whole entry): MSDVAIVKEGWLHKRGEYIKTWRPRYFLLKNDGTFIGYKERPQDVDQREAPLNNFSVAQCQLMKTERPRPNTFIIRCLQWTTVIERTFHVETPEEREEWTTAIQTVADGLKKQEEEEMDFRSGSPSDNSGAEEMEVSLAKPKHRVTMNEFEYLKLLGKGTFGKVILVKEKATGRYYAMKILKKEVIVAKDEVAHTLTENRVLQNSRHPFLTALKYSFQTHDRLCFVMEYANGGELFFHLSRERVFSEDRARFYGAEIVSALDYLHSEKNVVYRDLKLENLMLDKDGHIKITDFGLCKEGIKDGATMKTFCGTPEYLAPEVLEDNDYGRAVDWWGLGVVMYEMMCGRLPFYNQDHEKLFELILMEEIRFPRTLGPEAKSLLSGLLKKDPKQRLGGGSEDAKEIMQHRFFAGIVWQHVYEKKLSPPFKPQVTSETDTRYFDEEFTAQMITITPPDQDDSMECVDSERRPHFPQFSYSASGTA

SMILES: Cl.NC1(c2ccc(-c3nc4ccn5c(=O)[nH]nc5c4cc3-c3ccccc3)cc2)CCC1
- inhibition [1]: Active
- CI50 (MDA-MB-468 [2]): 0.9
- CI50 (MDA-MB-453): 1.2
- CI (NCI-H1703): 0.43
- CI50 (NCI-H292 [3]): 0.44
- CI50 (NCI-N87 [4]): 0.18
- CI90 (SK-BR-3 [5]): 0.18
- Activity (A2780): Dose-Dependent Effect
- CI50 (BT-474): 1.6
- CI90 (NCI-N87 [6]): 0.18
- Activity [7]: Non-Toxic
- CI50 (NCI-H358 [8]): 0.44
- CI50 (HCC70): 0.18
- IC50 (A-431 [9]): 5.5 µM
- CI90 (MDA-MB-468 [10]): 0.18
- CI90 (A-431 [11]): 0.14
- Activity (NCI-H292 [12]): Active
- inhibition [13]: Active
- TGI (SK-OV-3): Active
- CI90 (HCC1954): 0.18
- CI90 (NCI-H358 [14]): 0.08
- CI50 (SK-BR-3 [15]): 0.8
